Most compounds without a hit are left out; they make up all but 12% or so of the library.
Lmaj promast: Leishmania major promastigote growth inhibition, primary screen; Leishmania major promastigotes, resazurin fluorescence viability; inhibition, % at 10 µM; 9% of 200,000 active; AID 1063, 2008; in the data active = inhibition above about 50%;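 also: promastigotes grown with compound for 44 hours at 28 °C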
Cl transport mod: KCC2 cotransporter modulators, thallium flux, primary screen, cell-based, HEK293 KCC2, FluoZin-2 fluorescence, MLSMR; B-score of Tl+ flux slope (higher = more flux/activation; lower = inhibition) at 10 µM; KCC2 cells, thallium flux FluoZin-2 fluorescence; AID 1456, 2008; Solute carrier family 12 member 5 (Homo sapiens), Q9H2X9; 2.2% of 190,000 active;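 active = thallium flux slope and its plate-corrected score both differing from the plate sample mean at a set confidence after two filtering rounds, in either direction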;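 also: slope of fluorescence scaled to starting intensity during 10 to 20 s after thallium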
Target sequence (Q9H2X9 whole entry, looked up): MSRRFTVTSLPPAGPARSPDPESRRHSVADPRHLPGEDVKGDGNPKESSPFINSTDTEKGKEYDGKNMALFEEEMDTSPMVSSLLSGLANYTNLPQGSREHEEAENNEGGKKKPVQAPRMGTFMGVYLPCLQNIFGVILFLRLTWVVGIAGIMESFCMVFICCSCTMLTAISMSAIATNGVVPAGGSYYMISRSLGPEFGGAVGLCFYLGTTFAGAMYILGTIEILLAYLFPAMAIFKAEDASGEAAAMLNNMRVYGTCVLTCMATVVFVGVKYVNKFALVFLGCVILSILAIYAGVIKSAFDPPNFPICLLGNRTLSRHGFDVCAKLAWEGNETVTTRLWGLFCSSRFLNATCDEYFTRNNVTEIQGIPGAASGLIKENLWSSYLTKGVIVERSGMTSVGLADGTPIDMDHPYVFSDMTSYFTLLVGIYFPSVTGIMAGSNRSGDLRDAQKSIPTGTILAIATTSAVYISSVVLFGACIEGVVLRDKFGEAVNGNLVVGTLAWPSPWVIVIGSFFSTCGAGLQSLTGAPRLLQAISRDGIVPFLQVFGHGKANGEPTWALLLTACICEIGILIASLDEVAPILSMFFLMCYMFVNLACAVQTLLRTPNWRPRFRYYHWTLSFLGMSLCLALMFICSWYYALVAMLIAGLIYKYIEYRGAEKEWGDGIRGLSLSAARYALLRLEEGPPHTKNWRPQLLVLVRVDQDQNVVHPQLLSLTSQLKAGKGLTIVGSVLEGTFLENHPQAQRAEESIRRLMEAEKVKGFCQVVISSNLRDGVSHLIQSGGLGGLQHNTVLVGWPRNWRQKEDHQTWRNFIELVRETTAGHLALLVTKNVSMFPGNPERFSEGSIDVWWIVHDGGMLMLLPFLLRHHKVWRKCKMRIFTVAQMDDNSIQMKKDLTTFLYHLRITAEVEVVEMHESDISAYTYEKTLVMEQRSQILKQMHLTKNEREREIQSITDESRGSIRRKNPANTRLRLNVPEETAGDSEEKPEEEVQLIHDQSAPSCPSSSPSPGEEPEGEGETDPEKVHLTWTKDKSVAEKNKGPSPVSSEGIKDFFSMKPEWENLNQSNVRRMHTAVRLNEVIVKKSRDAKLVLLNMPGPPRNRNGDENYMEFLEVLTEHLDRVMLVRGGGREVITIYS
ROMK mod: ROMK potassium channel modulators, primary screen, cell-based, thallium flux, MLSMR library | AID 1918, 2009 | Tet-inducible ROMK, thallium flux fluorescence; actives lie on both sides | B-score at 10 µM | ATP-sensitive inward rectifier potassium channel 1 (Homo sapiens), P48048 | 2% of 130,000 active;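 active = signal ratio slope over the read window, or its plate-corrected B-score, at least 3 SD from the plate mean, either direction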;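 also: B-score of the F/F0 ratio slope over 7 to 12 s after thallium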
Diaph act CS: compounds boosting diaphorase resazurin reduction – biochemical, uHTS, resorufin fluorescence, counter-screen for diaphorase-coupled primary assays, primary screen; Diaphorase/resazurin coupled assay, 16 min; stronger effect = higher value; 1 = vehicle wells, 0 = NADH-free wells; activation factor at 20 µM; 0.005% of 190,000 active;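 active = diaphorase activity raised at least twofold by the compound at 20 µM; inactive = activation factor below 2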
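Assay system: Purified diaphorase enzyme from Clostridium kluyveri | Amount: Enzyme 0.07 U/mL final | Dosing: Compound 20 µM once, DMSO 1% | Timing: 16 min reaction at room temperature | Detection: Fluorescence, excitation 544 nm and emission 590 nm | Evaluation: Higher resorufin formation from activation or reduction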
WT yeast gro inh: growth inhibition of WT strain, primary screen, mitochondrial fusion inhibitor project, WT and mutant strains, chemical genetic. mitochondrial fusion phenotypic screen. inhibition, % at 10 µM. 2.1% of 190,000 active; in the data active = inhibition above about 58%; tested in S. cerevisiae
Diaphorase inh: diaphorase inhibitors and chemical oxidizers, primary screen, counter-screen for diaphorase-coupled primary assays, biochemical, uHTS, resorufin fluorescence. diaphorase resazurin-to-resorufin fluorescence, NADH, 16 min; bacterial (C. kluyveri) enzyme, not human. inhibition, % at 20 µM. 0.69% of 190,000 active;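 active = primary screen inhibition at 20 µM above a set limit, cut at about 50% in these data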;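 also: plate controls were DMSO with full reaction for no effect and wells lacking NADH for full effect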
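System: Diaphorase enzyme from Clostridium kluyveri | Amount: Enzyme working solution with 0.14 U/mL diaphorase | Benchmarks: No-NADH positive control and DMSO neutral control | Signal: Fluorescence of resorufin formed from resazurin, Ex 544/Em 590 nm | Schedule: 16-min room-temperature incubation before reading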
ROMK retest: ROMK channel modulator hit retest, confirmation, cell-based, thallium flux, duplicate, resupplied hits. fluorescence ratio; stronger effect = lower value. normalized thallium flux (F/F0 slope) at 10 µM. 54% of 3,000 active. AID 1917, 2009. shares compounds with ROMK mod;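 active = Flux at 10 µM at least 3 SD below or above vehicle control mean in one or both replicates; inconclusive = no clear call, values can overlap the other calls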
* marks the source's active call; other numbers are inactive results; ? = inconclusive; . = not tested or not shown.

SMILES	Lmaj promast	Cl transport mod	ROMK mod	Diaph act CS	WT yeast gro inh	Diaphorase inh	ROMK retest
CCOC(=O)Cc1csc(NC(=O)c2ccc(S(=O)(=O)N(CCOC)CCOC)cc2)n1	4.5	-0.962	0.682	0.8	-11.7	15.7	.
O=C(Cc1cn(Cc2cccc(Cl)c2)c2ccccc12)N1CCCC1	98.5*	0.0317	-3.18*	0.8	14.0	20.9	0.0593*
COc1ccc(S(N)(=O)=O)cc1C(N)=O	-6.0	0.322	0.435	1	3.3	1.8	.
N=c1sccn1CC(=O)N1N=C(c2ccc(Cl)cc2)CC1c1ccco1 (stereo not given)	63.0*	-0.445	-3.18*	1	-3.6	4.7	0.0641*
O=C1NC(=O)/C(=C/c2ccccc2Oc2ccc(Cl)cc2)S1	-4.0	.	.	1	13.4	4.0	.
CC1(C)NC(=O)N(CC(O)COc2ccc(-c3ccc(C#N)cc3)cc2)C1=O (stereo not given)	-0.1	.	19.2*	0.9	5.6	13.6	0.0765
O=C(/C=C\Nc1ccc2c(c1)OCO2)c1ccc(Cl)s1	8.0	-0.0275	-0.0164	0.9	-16.4	5.0	.
CC1CCN(S(=O)(=O)c2cccc(C(=O)N(Cc3ccccc3)c3ccccn3)c2)CC1	1.6	-1.02	-3.99*	0.9	12.1	12.1	0.0619*
O=C(COC(=O)c1ccc(S(=O)(=O)Nc2ccccc2)cc1)NCCN1C(=O)CSC1=O	-4.0	0.969	.	0.9	9.8	6.9	.
COc1ccc2[nH]c(-c3cccc(F)c3)cc(=O)c2c1	4.2	-1.61	4.03*	0.9	-5.6	6.3	0.0948
CC(/C=N/NC(=O)c1cc(-c2cccnc2)nc2c1c(C)nn2-c1ccccc1)=C\c1ccccc1	56.9*	1.21	.	0.9	6.7	7.1	?
Nc1cccnc1Sc1cc(Cl)c(Cl)cc1Cl	-4.9	-1.03	-1.2	0.8	9.1	22.5	.
Cc1ccc(C(=O)N2CCN(S(=O)(=O)c3ccccc3)CC2)cc1	33.9	-0.182	2.75*	0.9	18.2	10.9	?
O=C(CNS(=O)(=O)c1cccs1)NCc1ccccc1	1.6	-1.22	0.0128	0.9	-3.7	6.0	.
CC(C)OCCCNCC(O)c1ccccc1 (stereo not given)	-0.2	0.571	-0.681	0.9	2.6	5.7	.
COC(=O)C1SCC2C(=O)N(Cc3ccccc3)CC(=O)N21 (stereo not given)	-5.8	-0.0807	0.362	1	12.7	-4.6	.
CCCCn1c(=N)n(CC(O)c2ccccc2)c2ccccc21 (stereo not given)	.	-1.25	-0.978	.	.	.	.
Cc1ccc2c(c1)nnn2C1CCN(C(=O)NCc2ccccc2)CC1	8.3	-1.4	-0.0449	1.2	-1.8	-17.4	.
CCO[C@H]1OC(C(=O)N2CCCCCCC2)=C[C@@H](C)[C@@H]1CCCO	5.0	0.119	.	1.3	-1.2	-25.2	.
COc1ccc2c(c1)-c1nc(/N=C/c3ccc(O)c(OC)c3)sc1CC2	24.9	0.0322	0.212	0.6	14.5	35.6	.
COc1ccc(C2=CC(c3ccc(C)cc3)n3nnnc3N2)cc1 (stereo not given)	3.0	.	-4.38*	1	44.9	4.2	?
COC(=O)c1ccc2c(c1)N(Cc1cc(C)ccc1C)C(=O)c1ccccc1S2=O (stereo not given)	-4.2	-0.602	-0.161	0.9	4.8	9.0	.
O=C(NCCN1CCOCC1)c1ccc(N2CCCC2)c([N+](=O)[O-])c1	-1.7	0.0479	-0.295	1.1	3.0	-5.7	.
O=C(C(=O)N1CCCC1CO)N1CCCC1CO (stereo not given)	-6.3	0.217	0.451	0.9	-19.4	6.9	.

From PubChem
